Reference: ChEMBL document CHEMBL4396885, “Thioether-based 2-aminobenzamide derivatives: Novel HDAC inhibitors with potent in vitro and in vivo antitumor activity” (Eur J Med Chem, 2019)

Columns and labels:
[1] = system: A-375; assay: Antiproliferative activity against human A375 cells assessed as growth inhibition at 8 uM after 72 hrs by CCK-8 assay relative to control; type: functional; details: A-375, 72 h, read-out: GI
[2] = system: SMMC-7721; assay: Antiproliferative activity against human SMMC7721 cells assessed as growth inhibition at 8 uM after 72 hrs by CCK-8 assay relative to control; type: functional; details: SMMC-7721, 72 h, read-out: GI
[3] = system: HCT-116; assay: Antiproliferative activity against human HCT116 cells assessed as growth inhibition at 2 uM after 72 hrs by CCK-8 assay relative to control; type: functional; details: HCT-116, 72 h, read-out: GI
[4] = system: HeLa; assay: Antiproliferative activity against human HeLa cells assessed as growth inhibition at 2 uM after 72 hrs by CCK-8 assay relative to control; type: functional; details: read-out: GI
[5] = system: A549; assay: Antiproliferative activity against human A549 cells assessed as growth inhibition at 8 uM after 72 hrs by CCK-8 assay relative to control; type: functional; details: A549, 72 h, read-out: GI
[6] = system: HCT-116; assay: Antiproliferative activity against human HCT116 cells assessed as growth inhibition at 8 uM after 72 hrs by CCK-8 assay relative to control; type: functional; details: HCT-116, 72 h, read-out: GI
[7] = system: SMMC-7721; assay: Antiproliferative activity against human SMMC7721 cells assessed as growth inhibition at 2 uM after 72 hrs by CCK-8 assay relative to control; type: functional; details: SMMC-7721, 72 h, read-out: GI
[8] = system: HeLa; assay: Antiproliferative activity against human HeLa cells assessed as growth inhibition at 8 uM after 72 hrs by CCK-8 assay relative to control; type: functional; details: read-out: GI
[9] = system: A549; assay: Antiproliferative activity against human A549 cells assessed as growth inhibition at 2 uM after 72 hrs by CCK-8 assay relative to control; type: functional; details: A549, 72 h, read-out: GI
[10] = system: A-375; assay: Antiproliferative activity against human A375 cells assessed as growth inhibition at 2 uM after 72 hrs by CCK-8 assay relative to control; type: functional; details: A-375, 72 h, read-out: GI
[11] = system: A-375; assay: Antiproliferative activity against human A375 cells assessed as decrease in cell viability after 72 hrs by CCK-8 assay; type: functional, cell-based; details: A-375, 72 h
Procedure, shortened: (§1)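 Cells grown to 70–85% confluence (A375, A549, HCT116 in RPMI1640; HeLa, SMMC7721 in DMEM; 10% FBS, 37 °C, 5% CO2), seeded 4000/well, dosed after 12 h across a concentration range, incubated 72 h, then CCK-8 for 1 h; absorbance at 450 nm. IC50 as mean ± SD of three separate experiments.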

[12] = system: A549; assay: Antiproliferative activity against human A549 cells assessed as decrease in cell viability after 72 hrs by CCK-8 assay; type: functional, cell-based; details: A549, 72 h; procedure, shortened: as §1
[13] = system: SMMC-7721; assay: Antiproliferative activity against human SMMC7721 cells assessed as decrease in cell viability after 72 hrs by CCK-8 assay; type: functional, cell-based; details: SMMC-7721, 72 h; procedure, shortened: as §1
[14] = system: HCT-116; assay: Antiproliferative activity against human HCT116 cells assessed as decrease in cell viability after 72 hrs by CCK-8 assay; type: functional, cell-based; details: HCT-116, 72 h; procedure, shortened: as §1
[15] = system: HeLa; assay: Antiproliferative activity against human HeLa cells assessed as decrease in cell viability after 72 hrs by CCK-8 assay; type: functional, cell-based; procedure, shortened: as §1

Structure (SMILES): COc1ccc(SCc2ccc(/C=C/C(=O)Nc3ccccc3N)cc2)cc1OC
- inhibition of growth at 8 µM [1]: 46.4%
- inhibition of growth at 8 µM [2]: 44.6%
- inhibition of growth at 2 µM [3]: 12.9%
- inhibition of growth at 2 µM [4]: 10.1%
- inhibition of growth at 8 µM [5]: 80.6%
- inhibition of growth at 8 µM [6]: 49.5%
- inhibition of growth at 2 µM [7]: 14.3%
- inhibition of growth at 8 µM [8]: 21.9%
- inhibition of growth at 2 µM [9]: 65.5%
- inhibition of growth at 2 µM [10]: 46%

Structure (SMILES): CC(C)(C)c1ccc(SCc2ccc(/C=C/C(=O)Nc3ccccc3N)cc2)cc1
- IC50 [11]: 1.55 µM
- inhibition of growth at 8 µM [1]: 35.5%
- inhibition of growth at 8 µM [2]: 23.6%
- inhibition of growth at 2 µM [3]: 6.66%
- inhibition of growth at 2 µM [4]: 17.5%
- inhibition of growth at 8 µM [5]: 79.8%
- IC50 [12]: 0.64 µM
- inhibition of growth at 8 µM [6]: 39%
- inhibition of growth at 2 µM [7]: 18.3%
- inhibition of growth at 8 µM [8]: 9.8%
- inhibition of growth at 2 µM [9]: 71.5%
- inhibition of growth at 2 µM [10]: 38.4%

Structure (SMILES): Nc1ccccc1NC(=O)/C=C/c1ccc(CSCCc2ccccc2)cc1
- IC50 [11]: 15.7 µM
- inhibition of growth at 8 µM [1]: 37.4%
- inhibition of growth at 8 µM [2]: 15.8%
- inhibition of growth at 2 µM [3]: 18%
- inhibition of growth at 2 µM [4]: 0.19%
- inhibition of growth at 8 µM [5]: 50.3%
- IC50 [12]: 1.15 µM
- inhibition of growth at 8 µM [6]: 10.6%
- inhibition of growth at 2 µM [7]: 14.7%
- inhibition of growth at 8 µM [8]: 3.57%
- IC50 [13]: 10.9 µM
- inhibition of growth at 2 µM [9]: 45.7%
- inhibition of growth at 2 µM [10]: 41.9%

Structure (SMILES): Cc1ccc(SCc2ccc(/C=C/C(=O)Nc3ccccc3N)cc2)cc1
- inhibition of growth at 8 µM [1]: 31.2%
- inhibition of growth at 8 µM [2]: 22.1%
- inhibition of growth at 2 µM [3]: 6.23%
- inhibition of growth at 2 µM [4]: 25.4%
- inhibition of growth at 8 µM [5]: 48.2%
- inhibition of growth at 8 µM [6]: 4.93%
- inhibition of growth at 2 µM [7]: 22%
- inhibition of growth at 8 µM [8]: 21.7%
- inhibition of growth at 2 µM [9]: 43.4%
- inhibition of growth at 2 µM [10]: 22.9%

Structure (SMILES): Nc1ccccc1NC(=O)/C=C/c1ccc(CSc2ccc(Cl)cc2)cc1
- inhibition of growth at 8 µM [1]: 48.2%
- inhibition of growth at 8 µM [2]: 16.4%
- inhibition of growth at 2 µM [3]: 5.62%
- inhibition of growth at 2 µM [4]: 1.94%
- inhibition of growth at 8 µM [5]: 59.6%
- inhibition of growth at 8 µM [6]: 3.27%
- inhibition of growth at 2 µM [7]: 15.2%
- inhibition of growth at 8 µM [8]: 17.3%
- inhibition of growth at 2 µM [9]: 55.2%
- inhibition of growth at 2 µM [10]: 13.4%

Structure (SMILES): Nc1ccccc1NC(=O)c1ccc(CSc2cccc(F)c2)cc1
- IC50 [11]: 3.9 µM
- inhibition of growth at 8 µM [1]: 76.2%
- inhibition of growth at 8 µM [2]: 83%
- inhibition of growth at 2 µM [3]: 5.5%
- IC50 [14]: 2.87 µM
- inhibition of growth at 2 µM [4]: 22.5%
- inhibition of growth at 8 µM [5]: 72.7%
- inhibition of growth at 8 µM [6]: 81.3%
- inhibition of growth at 2 µM [7]: 18.6%
- inhibition of growth at 8 µM [8]: 78.4%
- IC50 [15]: 3.24 µM
- IC50 [13]: 3.28 µM
- inhibition of growth at 2 µM [9]: 46.9%
- inhibition of growth at 2 µM [10]: 37.7%

Structure (SMILES): Nc1ccccc1NC(=O)c1ccc(CSc2ccc(Br)cc2)cc1
- inhibition of growth at 8 µM [1]: 6.17%
- inhibition of growth at 8 µM [2]: 25.3%
- inhibition of growth at 2 µM [3]: 9.96%
- inhibition of growth at 2 µM [4]: 18.8%
- inhibition of growth at 8 µM [5]: 45.6%
- inhibition of growth at 8 µM [6]: 67.7%
- inhibition of growth at 2 µM [7]: 10%
- inhibition of growth at 8 µM [8]: 38.2%
- inhibition of growth at 2 µM [9]: 33.2%
- inhibition of growth at 2 µM [10]: 4.35%

Structure (SMILES): Nc1ccccc1NC(=O)/C=C/c1ccc(CSc2ccc(C(F)(F)F)cn2)cc1
- inhibition of growth at 8 µM [1]: 3.96%
- inhibition of growth at 8 µM [2]: 20.1%
- inhibition of growth at 2 µM [3]: 4.42%
- inhibition of growth at 2 µM [4]: 6.07%
- inhibition of growth at 8 µM [5]: 56.5%
- inhibition of growth at 8 µM [6]: 14.9%
- inhibition of growth at 2 µM [7]: 12.1%
- inhibition of growth at 8 µM [8]: 6.82%
- inhibition of growth at 2 µM [9]: 51.7%
- inhibition of growth at 2 µM [10]: 10.3%

Structure (SMILES): Nc1ccccc1NC(=O)c1ccc(CSc2ccc(Cl)cc2)cc1
- inhibition of growth at 8 µM [1]: 48.6%
- inhibition of growth at 8 µM [2]: 16.5%
- inhibition of growth at 2 µM [3]: 17.5%
- IC50 [14]: 3.75 µM
- inhibition of growth at 2 µM [4]: 19.2%
- inhibition of growth at 8 µM [5]: 50.4%
- inhibition of growth at 8 µM [6]: 76.6%
- inhibition of growth at 2 µM [7]: 2.93%
- inhibition of growth at 8 µM [8]: 51.4%
- IC50 [15]: 12.7 µM
- inhibition of growth at 2 µM [9]: 47.3%
- inhibition of growth at 2 µM [10]: 25.2%

Structure (SMILES): COC(=O)c1ccccc1SCc1ccc(C(=O)Nc2ccccc2N)cc1
- IC50 [11]: 3.61 µM
- inhibition of growth at 8 µM [1]: 70.1%
- inhibition of growth at 8 µM [2]: 62.5%
- inhibition of growth at 2 µM [3]: 21.8%
- IC50 [14]: 2.78 µM
- inhibition of growth at 2 µM [4]: 29.8%
- inhibition of growth at 8 µM [5]: 46.1%
- inhibition of growth at 8 µM [6]: 92%
- inhibition of growth at 2 µM [7]: 18%
- inhibition of growth at 8 µM [8]: 55.5%
- IC50 [15]: 6.68 µM
- IC50 [13]: 4.49 µM
- inhibition of growth at 2 µM [9]: 44.7%
- inhibition of growth at 2 µM [10]: 35.1%
